Screening results (PubChem)
AP ELISA ortho: alternative pathway complement inhibition, orthogonal assay | Human serum alternative complement pathway, LPS-coated ELISA, C3 deposition; tested in compound mixtures | inhibition, % at 5 µM | hit rate 0.08% among 62,000 | AID 1235;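 active = inhibition above 30% in each of the two pooled mixtures holding the compound, so the lower value exceeds 30%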;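 also: 0% = serum in Mg-EGTA without compound and 100% = EDTA serum blank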
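Assay system: human serum alternative complement pathway, C3 deposition on LPS-coated wells; Dosing: 5 µM per compound in ten-compound mixtures; Detection: Anti-C3 ELISA, OD 450 nm; Buffer or medium: Mg2+-EGTA GVB++ buffer containing human serum at 1:15 dilution; Timing: 1 h at 37 °C; Replication: two different pools per compound.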
TNAP act DEA: activators of human TNAP at intermediate phosphate acceptor | P05186 | purified TNAP, CDP-star luminescence, 100 mM DEA, 30 min; stronger effect = higher value; scale: 0 levamisole-inhibited, 1 vehicle-only enzyme | activation factor at 20 µM | 64,000 tested, under 10 active;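 active = activation factor of at least 2 at 20 µM, relative to controls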
HePTP inhibitor: inhibitors of human HePTP phosphatase | P35236 | recombinant HePTP phosphatase activity, OD absorbance | inhibition, % at 20 µM | hit rate 0.64% among 110,000 | AID 521; in the data active = inhibition above about 50%;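 also: plate controls were vehicle for no effect and reference inhibitor for full effect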
Target sequence (P35236 whole entry, looked up): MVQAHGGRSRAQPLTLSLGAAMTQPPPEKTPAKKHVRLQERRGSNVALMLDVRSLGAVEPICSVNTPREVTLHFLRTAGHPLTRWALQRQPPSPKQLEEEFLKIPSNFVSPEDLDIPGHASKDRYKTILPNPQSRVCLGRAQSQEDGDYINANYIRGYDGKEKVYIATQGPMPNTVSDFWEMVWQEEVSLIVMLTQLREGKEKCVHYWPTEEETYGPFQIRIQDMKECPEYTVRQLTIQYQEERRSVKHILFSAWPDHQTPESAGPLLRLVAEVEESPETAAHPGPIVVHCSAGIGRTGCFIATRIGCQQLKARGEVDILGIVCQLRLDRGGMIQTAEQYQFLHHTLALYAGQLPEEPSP
* hit, by the source's call. Rows were chosen to be rich in hits. Some 0.65% of all compounds tested hit in one or more screens of this group.

Screening Cc1cc(C)cc(CC2CC(=O)N(c3cc(C)on3)C2=O)c1 (centres undefined) returned TNAP act DEA 1 and HePTP inhibitor 0.1.
For COc1ccc(/C=C/C(=O)Nc2ccc3nn(-c4ccc(F)cc4)nc3c2)cc1 the results were HePTP inhibitor 56.6*.
Screening COCCNCCOc1ccc(Br)cc1 returned HePTP inhibitor 8.1.
For Cc1c(C(=O)O)cccc1-n1c(C)ccc1C the results were HePTP inhibitor 103.9*.
For O=C(O)c1ccc(NC(=O)c2cc(NC(=O)c3ccc(C(=O)O)cc3)cc(C(=O)Nc3ccc([N+](=O)[O-])cc3)c2)cc1 the results were HePTP inhibitor 100.9*.
`COc1cc(/C=N/N2CCN(Cc3ccc(C)cc3)CC2)cc(OC)c1O` gave HePTP inhibitor -4.4.
For O=C1NC(=S)NC(=O)C1=Cc1cc(Cl)c(OCc2ccc(C(=O)O)cc2)c(Cl)c1 the results were HePTP inhibitor 103.6*.
For C=CCN1C(=O)/C(=C\c2ccc(-c3cccc(C(=O)O)c3)o2)C(=O)NC1=S the results were HePTP inhibitor 95.7*.
Screening Cc1[nH]n(-c2ccccc2)c(=O)c1C=Nc1ccc(Cl)cc1 returned HePTP inhibitor 3.9.
`CCOC(=O)c1ccccc1NC(=O)CN(c1ccc(OC)cc1)S(=O)(=O)c1ccc(C)cc1` gave HePTP inhibitor -12.1.
Screening CC(C)C(=O)N1N=C(c2ccc(Br)cc2)CC1(O)C(F)(F)F (centres undefined) returned HePTP inhibitor 0.3.
For O=c1c2ccccc2nc(/C=C/c2cccc(Br)c2)n1Cc1ccccc1 the results were HePTP inhibitor -12.1.
`COc1cc2cc(C(c3nnnn3C3CCCC3)N3CCCCC3)c(=O)[nH]c2cc1OC` (centres undefined) gave AP ELISA ortho 31.1*, TNAP act DEA 0.9 and HePTP inhibitor 7.3.
Screening CC(C)c1ccc(N2C(=O)NC(=O)/C(=C/c3ccc(Br)o3)C2=O)cc1 returned HePTP inhibitor 102.3*.
O=C(NCCCCNc1ccc(C(F)(F)F)cc1[N+](=O)[O-])c1ccc(Cl)cc1 was read as HePTP inhibitor -12.2.
`O=C(COc1ccc(Cl)cc1Cl)Nc1ccc(I)cc1Cl` gave HePTP inhibitor 5.1.
Screening COc1cc(C=C2C(=O)NC(=O)NC2=O)cc(I)c1OCc1ccc([N+](=O)[O-])cc1 returned HePTP inhibitor 0.6.
Screening NC(=O)c1ccccc1NC(=O)c1cc(Cl)ccc1Cl returned HePTP inhibitor -12.1.
COc1cccc(NC(=O)c2ccc(-c3ccccc3)cc2)c1 was read as HePTP inhibitor -9.1.
`N#CC1=C(N)NC(SCC(=O)c2ccc(Cl)cc2)=C(C#N)C12CCCC2` gave HePTP inhibitor 104.3*.
`O=C(/C=C/c1cccc([N+](=O)[O-])c1)Nc1ccc2oc(-c3ccccc3)nc2c1` gave HePTP inhibitor 27.8.
`O=c1c2c(nc3cc(-c4ccccc4)[nH]n13)CCS2` gave HePTP inhibitor -0.8.
Screening O=C(Nc1ccc(I)cc1Cl)c1cccc([N+](=O)[O-])c1 returned HePTP inhibitor -8.5.
Screening O=C(/C=C\c1ccccc1)Nc1ccc2nn(-c3ccc(F)cc3)nc2c1 returned HePTP inhibitor 60.8*.
Screening O=C(Nc1ccc2nn(-c3ccc(F)cc3)nc2c1)c1cccc(Br)c1 returned HePTP inhibitor 57.3*.
CCN1C(=O)C(=Cc2ccc(-c3cccc(C(=O)O)c3)o2)C(=O)N(CC)C1=S was read as HePTP inhibitor 15.3.
`O=C1/C(=C\c2ccc(O)c(O)c2)SC(=S)N1c1cccc(Cl)c1` gave HePTP inhibitor -1.7.
Cc1ccc(C(=O)NC(NC(=S)Nc2ccccc2)C(Cl)(Cl)Cl)cc1 (centres undefined) was read as HePTP inhibitor 4.0.
`O=C(NCCN1CCOCC1)c1cc(-c2ccc(Br)cc2)nc2ccccc12` gave HePTP inhibitor 103.9*.
Screening O=C(NC(=S)Nc1cccc(NC(=O)c2ccccc2Cl)c1)c1ccco1 returned HePTP inhibitor -4.1.
Screening O=c1oc2cc(O)c([N+](=O)[O-])cc2cc1-c1csc(-c2cc3ccccc3oc2=O)n1 returned HePTP inhibitor 83.9*.
COc1ccc(/C=C/C(=O)Nc2cc3nn(-c4ccc(C)cc4)nc3cc2C)cc1 was read as HePTP inhibitor 3.0.
For Cc1cc(NC(=O)c2ccc(-c3ccc(Cl)cc3)o2)ccc1NC(=O)c1ccco1 the results were HePTP inhibitor 60.8*.
For NC(=O)NC(c1ccccc1)c1ccc(Br)cc1 (centres undefined) the results were HePTP inhibitor 3.8.
For CCOC(=O)C1=C(C)NC(=O)NC1c1ccc(OC)c([N+](=O)[O-])c1 (centres undefined) the results were HePTP inhibitor -13.8.
Screening COc1ccc(/C=C(\C#N)C(=O)NC(=O)Nc2cccc(Cl)c2)cc1 returned HePTP inhibitor -12.1.
COc1cc(/C=N\N2CCN(Cc3ccc(C)cc3)CC2)cc(Br)c1O was read as HePTP inhibitor 77.2*.
`CC1(C)C(C=C(Cl)Cl)C1C(=O)Nc1cccc2ccccc12` (centres undefined) gave HePTP inhibitor 10.4.
C=CCN1C(=O)/C(=C\c2ccc(-c3ccc(C(=O)O)cc3)o2)C(=O)NC1=S was read as HePTP inhibitor 102.3*.
Screening Cc1onc(-c2ccccc2)c1C(=O)N1CCN(c2ccc(Cl)cc2)CC1 returned HePTP inhibitor 104.2*.
Cc1ccc(Br)cc1S(=O)(=O)N1CCC(C)CC1 was read as HePTP inhibitor 5.0.
O=C(Cc1ccccc1)Nc1ccc2nn(-c3ccc(F)cc3)nc2c1 was read as HePTP inhibitor 30.6.
For Cc1cc(NC(=O)c2ccc(-c3ccc(Br)cc3)o2)ccc1NC(=O)c1ccco1 the results were HePTP inhibitor -1.7.
For Cc1cc(N2C(=O)NC(=O)/C(=C\c3ccc([N+](=O)[O-])o3)C2=O)ccc1Br the results were HePTP inhibitor 104.4*.
Screening Cc1cc(C)n2nc(C(=O)NCc3ccccc3)c(Br)c2n1 returned HePTP inhibitor -3.9.
O=C(NCCN1CCOCC1)c1cc(-c2ccc(Cl)cc2)nc2ccccc12 was read as HePTP inhibitor 5.1.
Screening O=C(Nc1cc(C(=O)Nc2ccc(Cl)cc2)cc(C(=O)Nc2ccc(Cl)cc2)c1)c1ccc([N+](=O)[O-])cc1 returned HePTP inhibitor 3.3.
CC(C)c1nnc(NC(=O)Nc2ccc(Cl)cc2)s1 was read as HePTP inhibitor -28.4.
For O=C(O)c1cc(S(=O)(=O)O)ccc1O the results were AP ELISA ortho 1.7, TNAP act DEA 1 and HePTP inhibitor -3.8.
For N#Cc1c(-c2ccco2)cc(-c2ccc(F)cc2)nc1N the results were AP ELISA ortho 7.2, TNAP act DEA 0.9 and HePTP inhibitor 2.3.
For CCCCOC(=O)c1ccc(NC(=O)c2cccc(OC)c2)cc1 the results were HePTP inhibitor 0.3.
For Cc1occc1C(=O)O/N=C(\N)c1cccnc1 the results were HePTP inhibitor -0.3.
For O=C(Cn1c(CN2CCCCC2)nc2ccccc2c1=O)NC1CCCCC1 the results were AP ELISA ortho 7.0, TNAP act DEA 1 and HePTP inhibitor -5.3.
For CCOC(=O)NC(=O)CSc1nc(C)cc(C(F)(F)F)c1C#N the results were AP ELISA ortho 32.6*, TNAP act DEA 0.9 and HePTP inhibitor 0.4.
